The values below come from ChEMBL document CHEMBL2417376, “N-Heteroarylmethyl-5-hydroxy-1,2,5,6-tetrahydropyridine-3-carboxylic acid a novel scaffold for the design of uncompetitive α-glucosidase inhibitors” (Bioorg Med Chem, 2013).

Activity calls are given as the source filed them. The calls are words filed in the database; no cut-off is given here.

The test system of assay [1] is Saccharomyces cerevisiae. Nature of the assay: Uncompetitive inhibition of Saccharomyces cerevisiae alpha-glucosidase using pNPG as substrate at 0.17 to 100 uM by Dixon plot analysis.
Assay [2] deals with beta-glucuronidase (Bos taurus). Nature of the assay: Inhibition of bovine liver beta-glucuronidase using phenolphthalein beta-glucuronide as substrate assessed as residual activity measured liberation of phenolphthalein at 100 uM relative to control.
Assay [3] addresses Hyaluronidase (Bos taurus) (UniProt Q8SQG8+Q5E985). Nature of the assay: Inhibition of bovine testes hyaluronidase using hyaluronic acid as substrate assessed as residual activity at 100 uM by nephelometric method relative to control. In kind it is protein assay. The essentials: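 Hyaluronidase assayed nephelometrically per supplier-recommended protocol. Compounds added from DMSO stock (100 mM), DMSO ≤1% of total volume; activity expressed as percent of activity with DMSO alone.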

Assay [4] can be described thus: Uncompetitive inhibition of Saccharomyces cerevisiae alpha-glucosidase using pNPG as substrate by Cornish-Bowden plot analysis.
Assay [5] is described as follows: Inhibition of Saccharomyces cerevisiae alpha-glucosidase using pNPG as substrate at 100 uM preincubated for 20 mins followed by substrate addition measured after 45 mins. The essentials:
(§1)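 α-Glucosidase (0.175 U/ml) in water with compound (1 µL DMSO dilution) pre-incubated 20 min at 37 °C. Then added PBS (140 mM, pH 7.2), reduced glutathione (9 mM) and pNPG (0.9 mM). Incubated 45 min at 37 °C, read at 400 nm. % inhibition = (AC−AS)/AC×100 vs DMSO-only control. Triplicates with blanks.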

Assay [6] concerns Saccharomyces cerevisiae. Nature of the assay: Inhibition of Saccharomyces cerevisiae alpha-glucosidase using pNPG as substrate assessed as residual activity at 100 uM preincubated for 20 mins followed by substrate addition measured after 45 mins relative to control. The method in brief: as §1
Assay [7] concerns Saccharomyces cerevisiae. Nature of the assay: Uncompetitive inhibition of Saccharomyces cerevisiae alpha-glucosidase using pNPG as substrate at 0.17 to 100 uM by Lineweaver-Burk plot analysis.
The test system of assay [8] is Saccharomyces cerevisiae. Nature of the assay: Uncompetitive inhibition of Saccharomyces cerevisiae alpha-glucosidase using pNPG as substrate assessed as ratio of Kik to Kiv at 8 uM.
Assay [9] is described as follows: Uncompetitive inhibition of Saccharomyces cerevisiae alpha-glucosidase using maltose as substrate by Cornish-Bowden plot analysis.
Assay [10] has as its system Saccharomyces cerevisiae. As to the kind of experiment: Uncompetitive inhibition of Saccharomyces cerevisiae alpha-glucosidase using maltose as substrate assessed as ratio of Kik to Kiv at 2.4 uM. The method in brief: (§2)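 Maltose as substrate in the α-glucosidase protocol (20 min preincubation with inhibitor at 37 °C, then substrate incubation at 37 °C). Reaction stopped at 95 °C for 3 min, and released glucose measured with an HK/G6P-DH glucose kit. Vmax and Km by Lineweaver-Burk; Kik/Kiv ratio per Yang et al.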

The test system of assay [11] is Saccharomyces cerevisiae. As to the kind of experiment: Uncompetitive inhibition of Saccharomyces cerevisiae alpha-glucosidase using maltose as substrate assessed as ratio of Kik to Kiv at 8 uM. The essentials: as §2
Assay [12] concerns Saccharomyces cerevisiae. As to the kind of experiment: Uncompetitive inhibition of Saccharomyces cerevisiae alpha-glucosidase using maltose as substrate assessed as ratio of Kik to Kiv at 2 uM. The essentials:
as §2

For assay [13], the system named is Saccharomyces cerevisiae. As to the kind of experiment: Uncompetitive inhibition of Saccharomyces cerevisiae alpha-glucosidase using pNPG as substrate assessed as ratio of Kik to Kiv at 4 uM.
The subject of assay [14] is Saccharomyces cerevisiae. As to the kind of experiment: Uncompetitive inhibition of Saccharomyces cerevisiae alpha-glucosidase using pNPG as substrate assessed as ratio of Kik to Kiv at 2 uM.
Assay [15] concerns Saccharomyces cerevisiae. As to the kind of experiment: Uncompetitive inhibition of Saccharomyces cerevisiae alpha-glucosidase using maltose as substrate at 0.17 to 100 uM by Dixon plot analysis.
In assay [16] the test system is Saccharomyces cerevisiae. Nature of the assay: Uncompetitive inhibition of Saccharomyces cerevisiae alpha-glucosidase using maltose as substrate assessed as ratio of Kik to Kiv at 4 uM. The method in brief: as §2
The subject of assay [17] is Saccharomyces cerevisiae. As to the kind of experiment: Uncompetitive inhibition of Saccharomyces cerevisiae alpha-glucosidase using pNPG as substrate assessed as ratio of Kik to Kiv at 1.2 uM.
Assay [18] deals with Saccharomyces cerevisiae. Nature of the assay: Uncompetitive inhibition of Saccharomyces cerevisiae alpha-glucosidase using maltose as substrate assessed as ratio of Kik to Kiv at 1.6 uM. The method in brief:
as §2

Assay [19] concerns Saccharomyces cerevisiae. Nature of the assay: Uncompetitive inhibition of Saccharomyces cerevisiae alpha-glucosidase using pNPG as substrate assessed as ratio of Kik to Kiv at 1.6 uM.
Assay [20] concerns Saccharomyces cerevisiae. Nature of the assay: Uncompetitive inhibition of Saccharomyces cerevisiae alpha-glucosidase using pNPG as substrate assessed as ratio of Kik to Kiv at 2.4 uM.
For assay [21], the system named is Saccharomyces cerevisiae. As to the kind of experiment: Uncompetitive inhibition of Saccharomyces cerevisiae alpha-glucosidase using maltose as substrate at 0.17 to 100 uM by Lineweaver-Burk plot analysis. The essentials:
as §2

Assay [22] concerns Saccharomyces cerevisiae. Nature of the assay: Uncompetitive inhibition of Saccharomyces cerevisiae alpha-glucosidase using maltose as substrate assessed as ratio of Kik to Kiv at 1.2 uM. The essentials:
as §2

For the compound `O=C(O)C1=CC(O)CN(Cc2ccncc2)C1` (configuration not stated), the “Inhibition type (qualitative)” value in the assay on Saccharomyces cerevisiae [1] was “Active”. Also, the Activity was determined as 103% in assay [2], 104% in assay [3] and 3% in the assay on Saccharomyces cerevisiae [6]. Further, affinity in assay [4] was put at a Ki of 10200 nM. Further, the 50% inhibitory concentration (IC50) (commonly the concentration that inhibits the measured activity by half) in assay [5] amounted to 2000 nM. The “uncompetitive inhibition (Lineweaver-Burk)” value (shortened to “uncompetitive inhibition”) in the assay on Saccharomyces cerevisiae [7] is “Active”.

`CCOC(=O)C1CN(Cc2ccccc2)CCC1O` (mixture of isomers): the Activity in assay [2] was 95%; in assay [3], 103%; in the assay with Saccharomyces cerevisiae [6] it was 100%.

Consider `O=C(O)C1=CCCN(Cc2nc3ccccc3[nH]2)C1`, for which the results for the Activity (in [2]; in assay [3]; in the assay with Saccharomyces cerevisiae [6]) were 100%, 100% and 93%, respectively.

Consider `O=C(O)C1=CCCN(Cc2cccnc2)C1`, for which the Activity in assay [2] turned out to be 102%; in assay [3], 99%; in the assay on Saccharomyces cerevisiae [6], 102%.

For the compound `COC(=O)C1=CC(O)CN(Cc2ccncc2)C1` (configuration not stated), the Activity came out at 105% in assay [2], 99% in assay [3] and 94% in the assay on Saccharomyces cerevisiae [6].

`O=C(O)C1=CCCN(Cc2ccccc2)C1`: the Activity turned out to be 89% in [2], 100% in assay [3] and 97% with Saccharomyces cerevisiae [6].

On to `O=C(O)C1=CC(O)CN(Cc2cccnc2)C1` (configuration not stated), for which the Ratio in the assay with Saccharomyces cerevisiae [8] was determined as 1.72; in the assay with Saccharomyces cerevisiae [10], 1.07; with Saccharomyces cerevisiae [11], 1.47; with Saccharomyces cerevisiae [12], 1.09; in the assay on Saccharomyces cerevisiae [13] it was 1.49; in the assay with Saccharomyces cerevisiae [14], 0.998. In addition, the Ratio in the assay on Saccharomyces cerevisiae [16] worked out at 1.2; in the assay on Saccharomyces cerevisiae [17], 1.03; in the assay on Saccharomyces cerevisiae [18], 1.04; in the assay with Saccharomyces cerevisiae [19], 1.09; in the assay on Saccharomyces cerevisiae [20], 1.25; in the assay with Saccharomyces cerevisiae [22], 1.05. Also, the results for the Ki in assay [9] and in assay [4] were 800 nM and 1200 nM, respectively. Moreover, in the assay on Saccharomyces cerevisiae [1], the “Inhibition type (qualitative)” value is “Active”. Besides, the figures for the Activity (in assay [2]; in assay [3]; in the assay with Saccharomyces cerevisiae [6]) were 100%, 102% and 2%, respectively. Besides, the inhibition entry in the assay with Saccharomyces cerevisiae [15] and with Saccharomyces cerevisiae [21] was “Active” each time. Besides, 2340 nM corresponded to half-maximal inhibition in [5] (IC50). The “uncompetitive inhibition” value in the assay on Saccharomyces cerevisiae [7] was “Active”.

`COC(=O)C1=CC(O)CN(Cc2ccccc2)C1` (configuration not stated): the values for the Activity (in assay [2]; in assay [3]; in the assay with Saccharomyces cerevisiae [6]) were 93%, 99% and 92%, respectively.

For `O=C(O)C1=CCCN(Cc2cc(=O)[nH]c(=O)[nH]2)C1`, the Activity in [2] stood at 100%; in assay [3] it was 102%; with Saccharomyces cerevisiae [6], 97%.

On to `O=C(O)[C@H]1CN(Cc2cccnc2)CC[C@H]1O`, for which the figures for the Activity (in [2]; in assay [3]; in the assay on Saccharomyces cerevisiae [6]) were 104%, 100% and 97%, respectively.

`O=C(O)[C@H]1CN(Cc2ccncc2)CC[C@H]1O`: the Activity in assay [2] is 108%; in assay [3], 100%; with Saccharomyces cerevisiae [6], 85%.

With `O=C(O)[C@H]1CN(Cc2ccccc2)CC[C@H]1O`, the Activity stood at 102% in [2], 100% in assay [3] and 82% in the assay on Saccharomyces cerevisiae [6].

As to `O=C(O)C1=CC(O)CN(Cc2ccccc2)C1` (configuration not stated), the Activity is 97% in assay [2], 101% in [3] and 95% in the assay on Saccharomyces cerevisiae [6].

On to `COC(=O)C1=CC(O)CN(Cc2cc(=O)[nH]c(=O)[nH]2)C1` (configuration not stated), for which the results for the Activity (in assay [2]; in assay [3]; with Saccharomyces cerevisiae [6]) were 97%, 100% and 95%, respectively.

As to `COC(=O)C1=CC(O)CN(Cc2cccnc2)C1` (configuration not stated), the Activity in assay [2] amounted to 102%; in [3], 99%; in the assay with Saccharomyces cerevisiae [6] it was 105%.

Turning to `O=C(O)C1=CCCN(Cc2ccncc2)C1`, the Activity in assay [2] is 95%; in [3] it was 99%; in the assay on Saccharomyces cerevisiae [6], 99%.

For `CCOC(=O)N1C=C(C(=O)OC)CCC1`, the Activity in assay [2] came to 96%; in assay [3], 100%; in the assay with Saccharomyces cerevisiae [6] it was 109%.

Take `O=C(O)C1=CC(O)CN(Cc2cc(=O)[nH]c(=O)[nH]2)C1` (configuration not stated): the “Inhibition type (qualitative)” value with Saccharomyces cerevisiae [1] is “Active”. In addition, the Activity in assay [2] was 102%; in assay [3], 100%; with Saccharomyces cerevisiae [6], 3%. The inhibition constant (Ki) (as a rule, a measure of affinity in units of concentration, obtained from inhibition or displacement) in assay [4] amounted to 12500 nM. For the same compound, in assay [5], the IC50 is 2000 nM. For the same compound, the “uncompetitive inhibition” value in the assay with Saccharomyces cerevisiae [7] was “Active”.

On to `O=C(O)C1=CCCN(Cc2ccccn2)C1`, for which the Activity in [2] came to 96%; in assay [3] it was 101%; in the assay with Saccharomyces cerevisiae [6], 95%.

Regarding `O=C(O)[C@H]1CN(Cc2ccccn2)CC[C@H]1O`, the Activity came out at 103% in assay [2], 100% in [3] and 95% with Saccharomyces cerevisiae [6].

Regarding `O=C(O)C1=CC(O)CN(Cc2ccccn2)C1` (configuration not stated), the “Inhibition type (qualitative)” value in the assay on Saccharomyces cerevisiae [1] was “Active”. Further, the values for the Activity (in assay [2]; in assay [3]; in the assay on Saccharomyces cerevisiae [6]) were 103%, 101% and 2%, respectively. In [4], this compound had a Ki of 5300 nM. The same compound showed an IC50 in assay [5] of 2000 nM. Moreover, the “uncompetitive inhibition” value in the assay on Saccharomyces cerevisiae [7] was “Active”.

Take `COC(=O)C1=CC(O)CN(Cc2ccccn2)C1` (configuration not stated): the Activity in assay [2] stood at 103%; in assay [3], 100%; in the assay on Saccharomyces cerevisiae [6] it was 97%.
